Reference: ChEMBL document CHEMBL5724801, “EUbOPEN Chemogenomics Library - Multiplex” (2024)
“And” between values parts separate entries of the source, which are not always exact repeats. Equal values may be shown once.

Tested on: Fibroblast
Experiment: Multiplex assay against human fibroblast
Assay type: toxicity, cell-based
Procedure, shortened: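 Compound was added to live cells that had been stained at seeding with Hoechst33342, BioTracker Green Microtubule Cytoskeleton Dye, MitoTracker Red and Annexin V Alexa Fluor 680, and imaging followed on a CQ1 microscope at 37°C and 5% CO2. CellPathfinder machine-learning gating divided cells into Hoechst high-intensity objects or normal cells, normal cells into healthy, pyknosed or fragmented nuclei, and pyknosed cells into mitotic or apoptotic. Tubulin, mitochondrial-mass and membrane-permeability phenotypes are per cents of healthy-nucleus cells.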

[1] = 12 h, 1 µM, compound concentration 1 uM
[2] = 12 h, 10 µM, compound concentration 10 uM
[3] = 24 h, 1 µM, compound concentration 1 uM
[4] = 24 h, 10 µM, compound concentration 10 uM
[5] = 48 h, 1 µM, compound concentration 1 uM
[6] = 48 h, 10 µM, compound concentration 10 uM

N[C@@]1(C(=O)O)CO[C@H]2[C@H](C(=O)O)[C@H]21 [LY-379268]
Population Apoptotic (%) [1]: 22% and 44% | Population Fragmented Nuclei (%) [1]: 17% and 33% | Population Healthy Nuclei (%) [1]: 70% and 43% | Population Hoechst High Intensity Objects (%) [1]: 1% and 10% | Population Membrane Permeable-Phenotype (%) [1]: 0% and 5% | Population Mitochondria Different-Phenotype (%) [1]: 2% and 1% | Population Mitotic Cells (%) [1]: 77% and 55% | Population Normal (%) [1]: 98% and 89% | Population Pyknosed Nuclei (%) [1]: 11% and 22% | Population Tubulin-Different-Phenotype (%) [1]: 25% and 45% | Total Cell Count [1]: 156 and 145 | Population Apoptotic (%) [2]: 29% and 21% | Population Fragmented Nuclei (%) [2]: 15% | Population Healthy Nuclei (%) [2]: 69% and 51% | Population Hoechst High Intensity Objects (%) [2]: 3% | Population Membrane Permeable-Phenotype (%) [2]: 0% and 4% | Population Mitochondria Different-Phenotype (%) [2]: 3% and 1% | Population Mitotic Cells (%) [2]: 70% and 78% | Population Normal (%) [2]: 96% | Population Pyknosed Nuclei (%) [2]: 14% and 33% | Population Tubulin-Different-Phenotype (%) [2]: 19% and 47% | Total Cell Count [2]: 187 and 128 | Population Apoptotic (%) [3]: 36% and 47% | Population Fragmented Nuclei (%) [3]: 16% and 40% | Population Healthy Nuclei (%) [3]: 70% and 41% | Population Hoechst High Intensity Objects (%) [3]: 0% and 10% | Population Membrane Permeable-Phenotype (%) [3]: 0% and 4% | Population Mitochondria Different-Phenotype (%) [3]: 5% and 10% | Population Mitotic Cells (%) [3]: 63% and 52% | Population Normal (%) [3]: 99% and 89% | Population Pyknosed Nuclei (%) [3]: 12% and 18% | Population Tubulin-Different-Phenotype (%) [3]: 23% and 60% | Total Cell Count [3]: 152 and 125 | Population Apoptotic (%) [4]: 66% and 22% | Population Fragmented Nuclei (%) [4]: 14% and 17% | Population Healthy Nuclei (%) [4]: 75% and 53% | Population Hoechst High Intensity Objects (%) [4]: 5% and 6% | Population Membrane Permeable-Phenotype (%) [4]: 0% and 2% | Population Mitochondria Different-Phenotype (%) [4]: 3% and 0% | Population Mitotic Cells (%) [4]: 33% and 77% | Population Normal (%) [4]: 94% and 93% | Population Pyknosed Nuclei (%) [4]: 10% and 28% | Population Tubulin-Different-Phenotype (%) [4]: 19% and 44% | Total Cell Count [4]: 189 and 133 | Population Apoptotic (%) [5]: 76% and 50% | Population Fragmented Nuclei (%) [5]: 22% and 33% | Population Healthy Nuclei (%) [5]: 68% and 55% | Population Hoechst High Intensity Objects (%) [5]: 3% and 11% | Population Membrane Permeable-Phenotype (%) [5]: 0% and 4% | Population Mitochondria Different-Phenotype (%) [5]: 5% and 7% | Population Mitotic Cells (%) [5]: 23% and 50% | Population Normal (%) [5]: 96% and 88% | Population Pyknosed Nuclei (%) [5]: 8% and 11% | Population Tubulin-Different-Phenotype (%) [5]: 26% and 59% | Total Cell Count [5]: 156 and 136 | Population Apoptotic (%) [6]: 62% and 42% | Population Fragmented Nuclei (%) [6]: 14% and 27% | Population Healthy Nuclei (%) [6]: 72% and 56% | Population Hoechst High Intensity Objects (%) [6]: 1% and 7% | Population Membrane Permeable-Phenotype (%) [6]: 0% and 10% | Population Mitochondria Different-Phenotype (%) [6]: 0% and 5% | Population Mitotic Cells (%) [6]: 37% and 57% | Population Normal (%) [6]: 98% and 92% | Population Pyknosed Nuclei (%) [6]: 13% and 16% | Population Tubulin-Different-Phenotype (%) [6]: 19% and 47% | Total Cell Count [6]: 179 and 140

COc1ccc(Cl)cc1[C@]1(F)C(=O)Nc2cc(C(F)(F)F)ccc21 [FLINDOKALNER]
Population Apoptotic (%) [1]: 10.87% and 19.35% | Population Fragmented Nuclei (%) [1]: 9.6% and 5.91% | Population Healthy Nuclei (%) [1]: 64.41% and 80% | Population Hoechst High Intensity Objects (%) [1]: 0% | Population Membrane Permeable-Phenotype (%) [1]: 2.63% and 1.7% | Population Mitochondria Different-Phenotype (%) [1]: 7.02% and 9.09% | Population Mitotic Cells (%) [1]: 89.13% and 80.65% | Population Normal (%) [1]: 100% | Population Pyknosed Nuclei (%) [1]: 25.99% and 14.09% | Population Tubulin-Different-Phenotype (%) [1]: 10.53% and 15.34% | Total Cell Count [1]: 177 and 220 | Population Apoptotic (%) [2]: 10.2% and 11.76% | Population Fragmented Nuclei (%) [2]: 14.63% and 8.91% | Population Healthy Nuclei (%) [2]: 55.49% and 74.26% | Population Hoechst High Intensity Objects (%) [2]: 0% | Population Membrane Permeable-Phenotype (%) [2]: 5.49% and 4.67% | Population Mitochondria Different-Phenotype (%) [2]: 15.38% and 11.33% | Population Mitotic Cells (%) [2]: 89.8% and 88.24% | Population Normal (%) [2]: 100% | Population Pyknosed Nuclei (%) [2]: 29.88% and 16.83% | Population Tubulin-Different-Phenotype (%) [2]: 15.38% and 34.67% | Total Cell Count [2]: 164 and 202 | Population Apoptotic (%) [3]: 14.63% and 27.27% | Population Fragmented Nuclei (%) [3]: 10.29% and 4.91% | Population Healthy Nuclei (%) [3]: 69.61% and 85.27% | Population Hoechst High Intensity Objects (%) [3]: 0% | Population Membrane Permeable-Phenotype (%) [3]: 3.52% and 2.09% | Population Mitochondria Different-Phenotype (%) [3]: 5.63% and 5.76% | Population Mitotic Cells (%) [3]: 85.37% and 72.73% | Population Normal (%) [3]: 100% | Population Pyknosed Nuclei (%) [3]: 20.1% and 9.82% | Population Tubulin-Different-Phenotype (%) [3]: 19.72% and 10.99% | Total Cell Count [3]: 204 and 224 | Population Apoptotic (%) [4]: 4.65% and 14.29% | Population Fragmented Nuclei (%) [4]: 9.94% and 5.1% | Population Healthy Nuclei (%) [4]: 64.91% and 84.18% | Population Hoechst High Intensity Objects (%) [4]: 0% | Population Membrane Permeable-Phenotype (%) [4]: 3.6% and 3.03% | Population Mitochondria Different-Phenotype (%) [4]: 12.61% and 10.3% | Population Mitotic Cells (%) [4]: 95.35% and 85.71% | Population Normal (%) [4]: 100% | Population Pyknosed Nuclei (%) [4]: 25.15% and 10.71% | Population Tubulin-Different-Phenotype (%) [4]: 27.93% and 29.09% | Total Cell Count [4]: 171 and 196 | Population Apoptotic (%) [5]: 33.33% and 18.18% | Population Fragmented Nuclei (%) [5]: 9.22% and 7.42% | Population Healthy Nuclei (%) [5]: 83.87% and 87.77% | Population Hoechst High Intensity Objects (%) [5]: 0% | Population Membrane Permeable-Phenotype (%) [5]: 2.2% and 1% | Population Mitotic Cells (%) [5]: 66.67% and 81.82% | Population Normal (%) [5]: 100% | Population Pyknosed Nuclei (%) [5]: 6.91% and 4.8% | Population Tubulin-Different-Phenotype (%) [5]: 12.09% and 14.43% | Total Cell Count [5]: 217 and 229 | Population Apoptotic (%) [6]: 22.22% and 18.18% | Population Healthy Nuclei (%) [6]: 74.18% and 91.26% | Population Hoechst High Intensity Objects (%) [6]: 0% | Population Membrane Permeable-Phenotype (%) [6]: 2.96% and 5.32% | Population Mitochondria Different-Phenotype (%) [6]: 14.81% and 5.32% | Population Mitotic Cells (%) [6]: 77.78% and 81.82% | Population Normal (%) [6]: 100% | Population Pyknosed Nuclei (%) [6]: 9.89% and 5.34% | Population Tubulin-Different-Phenotype (%) [6]: 14.81% and 30.32% | Total Cell Count [6]: 182 and 206

Cc1sc2c(c1C)C(c1ccc(Cl)cc1)=N[C@H](CC(=O)OC(C)(C)C)c1nnc(C)n1-2
Population Apoptotic (%) [1]: 43% and 33% | Population Fragmented Nuclei (%) [1]: 15% and 26% | Population Healthy Nuclei (%) [1]: 62% and 51% | Population Hoechst High Intensity Objects (%) [1]: 2% and 5% | Population Membrane Permeable-Phenotype (%) [1]: 0% and 15% | Population Mitochondria Different-Phenotype (%) [1]: 5% and 10% | Population Mitotic Cells (%) [1]: 56% and 66% | Population Normal (%) [1]: 97% and 94% | Population Pyknosed Nuclei (%) [1]: 22% | Population Tubulin-Different-Phenotype (%) [1]: 30% and 46% | Total Cell Count [1]: 180 and 159 | Population Apoptotic (%) [2]: 43% and 51% | Population Fragmented Nuclei (%) [2]: 19% and 30% | Population Healthy Nuclei (%) [2]: 55% and 39% | Population Hoechst High Intensity Objects (%) [2]: 7% and 5% | Population Membrane Permeable-Phenotype (%) [2]: 0% and 4% | Population Mitochondria Different-Phenotype (%) [2]: 15% and 20% | Population Mitotic Cells (%) [2]: 56% and 48% | Population Normal (%) [2]: 92% and 94% | Population Pyknosed Nuclei (%) [2]: 25% and 29% | Population Tubulin-Different-Phenotype (%) [2]: 90% and 95% | Total Cell Count [2]: 128 and 169 | Population Apoptotic (%) [3]: 82% and 46% | Population Fragmented Nuclei (%) [3]: 17% and 29% | Population Healthy Nuclei (%) [3]: 60% and 50% | Population Hoechst High Intensity Objects (%) [3]: 2% and 6% | Population Membrane Permeable-Phenotype (%) [3]: 0% and 11% | Population Mitochondria Different-Phenotype (%) [3]: 2% and 5% | Population Normal (%) [3]: 97% and 93% | Population Pyknosed Nuclei (%) [3]: 21% and 20% | Population Tubulin-Different-Phenotype (%) [3]: 29% and 51% | Total Cell Count [3]: 186 and 149 | Population Apoptotic (%) [4]: 75% and 51% | Population Fragmented Nuclei (%) [4]: 16% and 26% | Population Healthy Nuclei (%) [4]: 69% and 45% | Population Hoechst High Intensity Objects (%) [4]: 8% and 4% | Population Membrane Permeable-Phenotype (%) [4]: 2% and 4% | Population Mitochondria Different-Phenotype (%) [4]: 19% and 26% | Population Mitotic Cells (%) [4]: 25% and 48% | Population Normal (%) [4]: 91% and 95% | Population Pyknosed Nuclei (%) [4]: 14% and 27% | Population Tubulin-Different-Phenotype (%) [4]: 76% and 87% | Total Cell Count [4]: 123 and 165 | Population Apoptotic (%) [5]: 63% and 53% | Population Fragmented Nuclei (%) [5]: 19% and 29% | Population Healthy Nuclei (%) [5]: 66% and 49% | Population Hoechst High Intensity Objects (%) [5]: 5% | Population Membrane Permeable-Phenotype (%) [5]: 0% and 12% | Population Mitochondria Different-Phenotype (%) [5]: 2% and 10% | Population Mitotic Cells (%) [5]: 36% and 46% | Population Normal (%) [5]: 94% and 95% | Population Pyknosed Nuclei (%) [5]: 13% and 21% | Population Tubulin-Different-Phenotype (%) [5]: 28% and 69% | Total Cell Count [5]: 170 and 140 | Population Apoptotic (%) [6]: 50% and 63% | Population Fragmented Nuclei (%) [6]: 21% and 35% | Population Healthy Nuclei (%) [6]: 66% and 51% | Population Hoechst High Intensity Objects (%) [6]: 1% | Population Membrane Permeable-Phenotype (%) [6]: 1% and 4% | Population Mitochondria Different-Phenotype (%) [6]: 13% and 9% | Population Mitotic Cells (%) [6]: 50% and 36% | Population Normal (%) [6]: 98% | Population Pyknosed Nuclei (%) [6]: 12% and 13% | Population Tubulin-Different-Phenotype (%) [6]: 70% and 88% | Total Cell Count [6]: 134 and 170
